Consider nine compounds from ChEMBL document CHEMBL1129732, “Potent, cell active, non-thiol tetrapeptide inhibitors of farnesyltransferase” (J Med Chem, 1996).

Experiment [1] deals with Geranylgeranyl transferase type I (Homo sapiens, UniProt P49354+P53609). Description: Inhibition of Geranylgeranyl transferase type I. Format: protein-complex assay.
For experiment [2], the target named is Protein farnesyltransferase (Homo sapiens, UniProt P49354+P49356). The experiment is described as follows: Inhibition of Farnesyltransferase. Format: protein-complex assay.
The test system of a further experiment is Rat1. The experiment is described as follows: Inhibition of anchorage-independent growth of H-Ras-transformed rat-1 cells in soft agar. It counts as functional, cell-based.
A further experiment has as its system NIH3T3. Description: Highest tested nontoxic concentration (maximum tolerated dose) against NIH3T3 cells in XTT assay. Format: functional, Mus musculus. The procedure, abridged: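 Untransformed NIH 3T3 cells were seeded at 2500 cells/well. Cells were incubated 48 h at 37 °C, then XTT with phenazine methosulfate was added. XTT reduction served as the measure of live cells.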
In general terms: Tetrazolium dyes change colour on reduction, which living cells bring about.

Broadly, the IC50 is the concentration that inhibits the measured activity by half. A high value points to a need for much substance.

Regarding `CSCC[C@H](NC(=O)[C@@H]1Cc2ccccc2CN1C(=O)[C@@H](NC(=O)c1c[nH]cn1)C(C)C)C(=O)O`, the IC50 stood at 25800 nM in experiment [1] and 84 nM in experiment [2].

Turning to `CC(C)(C)[C@H](NCCCc1cnc[nH]1)C(=O)N1Cc2ccccc2C[C@H]1C(=O)N[C@@H](CCC(N)=O)C(=O)O`, the IC50 came out at 106000 nM in experiment [1] and 20 nM in experiment [2].

As for `CC(C)(C)[C@H](NCCc1c[nH]cn1)C(=O)N1Cc2ccccc2C[C@H]1C(=O)N[C@@H](CCC(N)=O)C(=O)O`, the values for the IC50 (with Rat1; in experiment [1]; in experiment [2]) were 3200 nM, 30500 nM and 3.4 nM, respectively.

As to `CC(C)(C)[C@H](NC(=O)Cc1c[nH]cn1)C(=O)N1Cc2ccccc2C[C@H]1C(=O)N[C@@H](CCC(N)=O)C(=O)O`, the IC50 in the experiment with Rat1 turned out to be 3900 nM; in experiment [2], 28 nM. This compound also yielded an MTD in the experiment on NIH3T3 above 150 µM.

On to `CSCC[C@H](NC(=O)[C@@H]1Cc2ccccc2CN1C(=O)[C@@H](NC(=O)Cc1c[nH]cn1)C(C)C)C(=O)O`, for which the IC50 in the experiment with Rat1 stood at 50000 nM; in experiment [1], 2020 nM; in experiment [2] it was 6.6 nM. Also, the MTD in the experiment on NIH3T3 is above 150 µM.

Regarding `CSCC[C@H](NC(=O)[C@H](Cc1ccccc1)NC(=O)[C@@H](NC(=O)[C@@H](N)Cc1cnc[nH]1)C(C)C)C(=O)O`, the midpoint of inhibition in experiment [2], the IC50, lay at 6800 nM. That is a single-digit micromolar value.

Regarding `CC(C)(C)[C@H](NC(=O)CCc1c[nH]cn1)C(=O)N1Cc2ccccc2C[C@H]1C(=O)N[C@@H](CCC(N)=O)C(=O)O`, the IC50 is 168000 nM in experiment [1] and 4.4 nM in experiment [2].

For the compound `CSCC[C@H](NC(=O)[C@@H]1Cc2ccccc2CN1C(=O)[C@@H](NCc1c[nH]cn1)C(C)C)C(=O)O`, the IC50 in experiment [1] was found to be 17400 nM; in experiment [2] it was 114 nM.

For the compound `CSCC[C@H](NC(=O)[C@@H]1Cc2ccccc2CN1C(=O)[C@@H](NCCc1c[nH]cn1)C(C)C)C(=O)O`, the values for the IC50 (in the experiment on Rat1; in experiment [1]; in experiment [2]) were 3800 nM, 234 nM and 0.79 nM, respectively. Also, the MTD in the experiment on NIH3T3 is above 150 µM.
